The results in this text go back to ChEMBL document CHEMBL1152649, “Synthesis, cytotoxicity and human telomerase inhibition activities of a series of 1,2-heteroannelated anthraquinones and anthra[1,2-d]imidazole-6,11-dione homologues” (2009).

For orientation: residual activity means the activity still measured, relative to the control.

One assay deals with MCF7. Nature of the assay: Antiproliferative activity against human MCF7 cells assessed as cell growth at 10 uM. The assay is classed as functional. To be noted: read-out: Activity. In a few lines: (§1)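 NCI 60 cell line panel, single-dose screen (10^-5 M) run by the developmental therapeutics program protocol. Results are given as growth percent of treated cells relative to untreated control cells for each line.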

Another assay concerns DU-145. Put plainly: Antiproliferative activity against human DU145 cells assessed as cell growth at 10 uM. The class given is functional. To be noted: read-out: Activity. The method in brief: as §1
In assay [1] the target is Telomerase reverse transcriptase (Homo sapiens) (UniProt O14746). Put plainly: Inhibition of TERT in human H1299 cells assessed as residual transcriptional activity at 1 uM after 24 hrs by SEAP reporter gene assay; values are per cent of control. (In general: In a reporter assay the amount or activity of a reporter protein is the signal.)
The test system of a further assay is HT-29. Nature of the assay: Antiproliferative activity against human HT-29 cells assessed as cell growth at 10 uM. The settings on record: read-out: Activity. The class given is functional. The method in brief:
as §1

A further assay deals with SW-620. Nature of the assay: Antiproliferative activity against human SW620 cells assessed as cell growth at 10 uM. The class given is functional. The settings on record: read-out: Activity. In a few lines:
(§2)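 NCI 60 cell line panel, single dose (10^-5 M), run per the Developmental Therapeutics Program protocol (one dose mean graph). Each result is the growth percentage of treated cells relative to untreated control cells.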

The subject of another assay is NCI-H226. Nature of the assay: Antiproliferative activity against human NCI-H226 cells assessed as cell growth at 10 uM. The class given is functional. The settings on record: read-out: Activity. In a few lines: as §1
The target of assay [2] is Telomerase reverse transcriptase (Homo sapiens) (UniProt O14746). Nature of the assay: Inhibition of TERT in human H1299 cells assessed as residual transcriptional activity at 100 uM after 24 hrs by SEAP reporter gene assay; values are per cent of control.
The next assay relates to HCT-15. Nature of the assay: Antiproliferative activity against human HCT15 cells assessed as cell growth at 10 uM. To be noted: read-out: Activity. The assay is classed as functional. In a few lines:
as §1

In assay [3] the target is Telomerase reverse transcriptase (Homo sapiens) (UniProt O14746). Nature of the assay: Inhibition of telomerase in human H1299 cells up to 100 uM by TRAP assay. The assay is classed as cell-based. In a few lines:
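PCR-based telomeric repeat amplification protocol (TRAP). The telomerase source was total lysate of H1299 lung cancer cells, with protein measured against BSA standards. Controls were extract without inhibitor and RNase A-treated extract.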

The next assay deals with MOLT-4. Put plainly: Antiproliferative activity against human MOLT4 cells assessed as cell growth at 10 uM. The assay is classed as functional. To be noted: read-out: Activity. The method in brief:
as §1

Another assay concerns SF-539. Put plainly: Antiproliferative activity against human SF539 cells assessed as cell growth at 10 uM. The assay is classed as functional. To be noted: read-out: Activity. In a few lines: as §1
The test system of another assay is SK-OV-3. Put plainly: Antiproliferative activity against human SKOV3 cells assessed as cell growth at 10 uM. The class given is functional. To be noted: read-out: Activity. In a few lines: as §1
A further assay deals with KM12. Put plainly: Antiproliferative activity against human KM12 cells assessed as cell growth at 10 uM. The settings on record: read-out: Activity. The class given is functional. In a few lines: as §1
For the next assay, the system named is UACC-62. Put plainly: Antiproliferative activity against human UACC62 cells assessed as cell growth at 10 uM. The assay is classed as functional. The settings on record: read-out: Activity. In a few lines:
as §2

For the next assay, the system named is EKVX. Put plainly: Antiproliferative activity against human EKVX cells assessed as cell growth at 10 uM. The class given is functional. The settings on record: read-out: Activity. The method in brief: as §1
A further assay deals with MDA-MB-468. Put plainly: Antiproliferative activity against human MDA-MB-468 cells assessed as cell growth at 10 uM. The assay is classed as functional. To be noted: read-out: Activity. The method in brief: as §1

Active and inactive are the calls of the source. The calls are words filed in the database; no cut-off is given here.

Chain of Telomerase reverse transcriptase (Homo sapiens) (O14746 whole entry): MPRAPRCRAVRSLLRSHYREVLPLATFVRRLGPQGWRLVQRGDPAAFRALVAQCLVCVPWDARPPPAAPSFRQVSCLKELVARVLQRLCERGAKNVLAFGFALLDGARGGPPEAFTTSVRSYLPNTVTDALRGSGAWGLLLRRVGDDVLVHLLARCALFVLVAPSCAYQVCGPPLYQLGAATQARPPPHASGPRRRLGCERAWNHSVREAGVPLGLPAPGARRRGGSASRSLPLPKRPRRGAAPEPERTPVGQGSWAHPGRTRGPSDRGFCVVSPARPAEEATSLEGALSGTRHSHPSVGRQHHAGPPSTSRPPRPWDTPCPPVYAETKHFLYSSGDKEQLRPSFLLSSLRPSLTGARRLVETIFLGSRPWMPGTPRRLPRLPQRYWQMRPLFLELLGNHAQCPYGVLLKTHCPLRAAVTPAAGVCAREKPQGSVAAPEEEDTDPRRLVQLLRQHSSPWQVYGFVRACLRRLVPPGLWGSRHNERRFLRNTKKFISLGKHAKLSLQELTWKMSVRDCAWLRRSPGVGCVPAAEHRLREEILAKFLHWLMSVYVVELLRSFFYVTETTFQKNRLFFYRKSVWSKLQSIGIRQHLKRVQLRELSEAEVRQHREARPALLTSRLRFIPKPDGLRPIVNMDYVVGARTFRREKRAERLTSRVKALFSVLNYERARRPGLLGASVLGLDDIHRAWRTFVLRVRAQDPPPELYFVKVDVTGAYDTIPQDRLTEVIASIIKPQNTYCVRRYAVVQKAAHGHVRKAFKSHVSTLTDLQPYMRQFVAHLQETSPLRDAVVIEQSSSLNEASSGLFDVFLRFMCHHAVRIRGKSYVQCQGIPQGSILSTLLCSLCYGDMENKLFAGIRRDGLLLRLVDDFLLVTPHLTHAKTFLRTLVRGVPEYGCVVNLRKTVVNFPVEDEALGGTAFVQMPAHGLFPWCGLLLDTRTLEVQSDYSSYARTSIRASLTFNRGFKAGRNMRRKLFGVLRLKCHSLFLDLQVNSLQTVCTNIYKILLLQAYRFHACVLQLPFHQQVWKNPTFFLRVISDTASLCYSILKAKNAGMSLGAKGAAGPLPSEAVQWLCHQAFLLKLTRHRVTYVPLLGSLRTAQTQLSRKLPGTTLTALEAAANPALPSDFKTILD

As for `Cc1ccc(-c2nc3ccc4c(c3[nH]2)C(=O)c2ccccc2C4=O)cc1`, the growth at 10 µM with MCF7 was 41.9%; with DU-145, 98.8%; in the assay with HT-29 it was 106%; with SW-620, 113%; in the assay with NCI-H226 it was 101%; in the assay with HCT-15, 100%. For the same compound, the growth at 10 µM is 106% with MOLT-4; 91.7% with SF-539; 84.5% with SK-OV-3; 106% in the assay with KM12; 90% in the assay with UACC-62; 91.2% in the assay on EKVX. Besides, the residual activity in assay [1] stood at 86%; in assay [2] it was 29%. Further, the inhibition entry in [3] was “inactive”.
As to `COc1cc(-c2nc3ccc4c(c3[nH]2)C(=O)c2ccccc2C4=O)ccc1O`, the growth at 10 µM was 57.5% in the assay with MCF7; 88.1% in the assay on DU-145; 101% with HT-29; 102% in the assay on SW-620; 100% in the assay on NCI-H226; 103% in the assay with HCT-15. The growth at 10 µM was 96.4% in the assay with MOLT-4; 102% in the assay on SF-539; 113% with SK-OV-3; 113% with KM12; 92.2% in the assay with UACC-62; 89.1% in the assay on EKVX. Besides, the results for the residual activity in assay [1] and in assay [2] were 85% and 8%, respectively. In addition, in assay [3], the inhibition entry is “inactive”.
`CC1(C)Nc2ccc3c(c2N1)C(=O)c1ccccc1C3=O`: the growth at 10 µM in the assay with MCF7 is 83.6%; in the assay on DU-145, 76%; with HT-29, 103%; in the assay with SW-620, 91.7%; in the assay on NCI-H226 it was 89.7%; in the assay with HCT-15 it was 64.6%. In addition, the growth at 10 µM in the assay on MOLT-4 worked out at 116%; with SF-539 it was 93.6%; in the assay with MDA-MB-468 it was 77.2%; with SK-OV-3, 35.9%; with KM12, 51.5%; with UACC-62 it was 67.6%. For the same compound, in the assay on EKVX, the growth at 10 µM came out at 63.1%. Moreover, the values for the residual activity in assay [1] and in [2] were 96% and 9%, respectively. Further, in assay [3], the inhibition result is “inactive”.
`O=C1c2ccccc2C(=O)c2c1ccc1nc(-c3ccccc3)[nH]c21`: the growth at 10 µM turned out to be 51.8% with MCF7; 84.3% with DU-145; 83.2% in the assay on HT-29; 82.8% with SW-620; 80.5% with NCI-H226; 86.3% in the assay on HCT-15. Moreover, the growth at 10 µM is 88.3% in the assay with MOLT-4; 96.2% with SF-539; 115% in the assay on SK-OV-3; 75.5% in the assay on KM12; 70.4% in the assay with UACC-62; 77.1% in the assay with EKVX. Moreover, the residual activity turned out to be 81% in assay [1] and 10% in assay [2]. For the same compound, in [3], the inhibition result is “inactive”.
